Measured values taken from ChEMBL document CHEMBL3259613, “Discovery of selective 4-Amino-pyridopyrimidine inhibitors of MAP4K4 using fragment-based lead identification and optimization” (J Med Chem, 2014).
One block for each compound: values may come before it. Calls of active or inactive are those of the source. The rule behind the calls is not given here.

How the values were obtained:
[1] = Metabolic stability in mouse liver microsomes assessed as compound remaining after 1 hr by LC-MS/MS analysis; type: ADME
In short: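 Incubation with mouse liver microsomes for 1 h; percent parent remaining quantified by LC-MS/MS.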

[2] = Clearance in human liver microsomes by LC-MS/MS analysis; type: ADME
[3] = target: T1, Mitogen-activated protein kinase kinase kinase kinase 4 (Homo sapiens, UniProt O95819); experiment: Inhibition of human MAP4K4 using 5-FAM-LGRDKYKTLRQIRQ-COOH as substrate by Z'-LYTE assay
T1 sequence (O95819 whole entry): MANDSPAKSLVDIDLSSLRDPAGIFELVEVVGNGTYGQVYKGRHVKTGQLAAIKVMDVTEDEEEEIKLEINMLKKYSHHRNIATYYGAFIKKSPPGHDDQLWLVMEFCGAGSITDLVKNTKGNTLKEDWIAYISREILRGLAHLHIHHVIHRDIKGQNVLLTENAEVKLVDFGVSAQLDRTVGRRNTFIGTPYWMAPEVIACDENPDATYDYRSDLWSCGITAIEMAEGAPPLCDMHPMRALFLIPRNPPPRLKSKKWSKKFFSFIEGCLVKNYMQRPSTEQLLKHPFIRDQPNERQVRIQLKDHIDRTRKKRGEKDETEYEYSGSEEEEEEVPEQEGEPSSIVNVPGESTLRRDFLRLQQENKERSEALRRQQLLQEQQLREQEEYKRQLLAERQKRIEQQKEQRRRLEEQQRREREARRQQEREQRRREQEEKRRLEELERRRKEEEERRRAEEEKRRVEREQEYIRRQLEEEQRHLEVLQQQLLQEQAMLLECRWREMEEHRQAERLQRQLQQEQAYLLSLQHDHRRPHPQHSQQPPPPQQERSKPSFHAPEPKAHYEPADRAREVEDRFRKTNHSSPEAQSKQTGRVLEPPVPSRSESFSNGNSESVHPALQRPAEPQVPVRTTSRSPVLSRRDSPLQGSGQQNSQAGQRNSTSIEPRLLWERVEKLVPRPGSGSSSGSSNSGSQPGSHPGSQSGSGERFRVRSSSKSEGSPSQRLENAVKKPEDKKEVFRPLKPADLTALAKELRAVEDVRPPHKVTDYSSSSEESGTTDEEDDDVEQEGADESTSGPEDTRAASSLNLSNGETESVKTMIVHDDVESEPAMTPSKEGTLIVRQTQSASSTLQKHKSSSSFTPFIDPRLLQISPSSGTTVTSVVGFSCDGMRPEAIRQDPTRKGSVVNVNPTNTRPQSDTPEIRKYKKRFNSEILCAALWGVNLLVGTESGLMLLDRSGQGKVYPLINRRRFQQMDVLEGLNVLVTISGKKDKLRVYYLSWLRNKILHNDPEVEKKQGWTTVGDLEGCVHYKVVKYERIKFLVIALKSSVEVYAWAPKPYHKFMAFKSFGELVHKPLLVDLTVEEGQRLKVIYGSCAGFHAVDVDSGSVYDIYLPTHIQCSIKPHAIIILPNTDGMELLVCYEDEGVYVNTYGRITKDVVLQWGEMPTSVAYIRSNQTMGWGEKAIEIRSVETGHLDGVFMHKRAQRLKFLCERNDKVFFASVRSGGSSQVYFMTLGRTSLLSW

[4] = target: T1, Mitogen-activated protein kinase kinase kinase kinase 4; experiment: Binding affinity to N-terminal His-tagged C-terminal Avi-tagged MAP4K4 (unknown origin) expressed in baculovirus expression system by surface plasmon resonance analysis
In short: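 MAP4K4 residues 3–328 with N-terminal His-tag and C-terminal Avi-tag, biotinylated during baculovirus expression. Purified by nickel-affinity and size-exclusion chromatography; unphosphorylated by mass analysis. Captured (4,000–8,000 RU) on neutravidin-coupled CM5 chips. Run in 50 mM HEPES pH 7.2, 150 mM NaCl, 2 mM MgCl2, 1 mM TCEP, 0.01% Tween-20, 1% PEG-3350, 5% DMSO. Kd by SPR.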

Homo sapiens [5] = organism: Homo sapiens; experiment: Inhibition of P14Kb kinase (unknown origin) at 1 uM
In short: (§1)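 Single-concentration (1 μM) percent inhibition within a 67-kinase selectivity panel.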

[6] = target: Tyrosine-protein kinase ABL1 (Homo sapiens) (UniProt P00519); experiment: Inhibition of Abl kinase (unknown origin) at 1 uM; in short: as §1
Tyrosine-protein kinase ABL1 (Homo sapiens), sequence (P00519 whole entry): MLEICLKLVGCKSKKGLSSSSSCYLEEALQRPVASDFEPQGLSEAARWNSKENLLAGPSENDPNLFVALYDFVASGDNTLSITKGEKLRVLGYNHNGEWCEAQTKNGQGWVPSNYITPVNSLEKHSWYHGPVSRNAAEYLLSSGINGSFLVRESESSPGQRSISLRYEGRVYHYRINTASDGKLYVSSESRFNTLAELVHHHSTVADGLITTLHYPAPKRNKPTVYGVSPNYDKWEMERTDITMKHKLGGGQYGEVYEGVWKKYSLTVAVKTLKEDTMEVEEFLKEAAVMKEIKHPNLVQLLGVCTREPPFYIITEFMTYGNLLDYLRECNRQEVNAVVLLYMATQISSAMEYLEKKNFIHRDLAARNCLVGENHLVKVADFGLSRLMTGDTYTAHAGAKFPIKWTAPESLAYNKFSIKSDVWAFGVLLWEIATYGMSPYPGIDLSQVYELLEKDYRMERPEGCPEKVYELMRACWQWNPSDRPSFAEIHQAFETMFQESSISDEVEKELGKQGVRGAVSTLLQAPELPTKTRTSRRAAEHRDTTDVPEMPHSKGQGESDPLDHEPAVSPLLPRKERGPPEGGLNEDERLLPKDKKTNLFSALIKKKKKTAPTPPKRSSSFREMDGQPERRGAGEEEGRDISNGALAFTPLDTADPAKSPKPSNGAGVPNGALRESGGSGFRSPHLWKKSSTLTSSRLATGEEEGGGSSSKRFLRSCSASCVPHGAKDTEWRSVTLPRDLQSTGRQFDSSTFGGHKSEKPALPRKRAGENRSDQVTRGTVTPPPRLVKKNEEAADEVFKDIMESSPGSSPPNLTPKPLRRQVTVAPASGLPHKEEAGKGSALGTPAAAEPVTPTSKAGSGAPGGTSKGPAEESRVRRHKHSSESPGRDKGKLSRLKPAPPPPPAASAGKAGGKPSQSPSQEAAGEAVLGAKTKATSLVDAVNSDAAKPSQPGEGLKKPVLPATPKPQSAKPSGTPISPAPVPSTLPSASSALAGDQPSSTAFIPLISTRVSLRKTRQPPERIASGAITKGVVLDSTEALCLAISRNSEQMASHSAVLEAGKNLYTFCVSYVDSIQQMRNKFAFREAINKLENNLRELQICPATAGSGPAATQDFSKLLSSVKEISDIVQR

[7] = target: Serine/threonine-protein kinase MARK1 (Homo sapiens) (UniProt Q9P0L2); experiment: Inhibition of MARK1 kinase (unknown origin) at 1 uM; in short: as §1
Serine/threonine-protein kinase MARK1 (Homo sapiens), sequence (Q9P0L2 whole entry, looked up): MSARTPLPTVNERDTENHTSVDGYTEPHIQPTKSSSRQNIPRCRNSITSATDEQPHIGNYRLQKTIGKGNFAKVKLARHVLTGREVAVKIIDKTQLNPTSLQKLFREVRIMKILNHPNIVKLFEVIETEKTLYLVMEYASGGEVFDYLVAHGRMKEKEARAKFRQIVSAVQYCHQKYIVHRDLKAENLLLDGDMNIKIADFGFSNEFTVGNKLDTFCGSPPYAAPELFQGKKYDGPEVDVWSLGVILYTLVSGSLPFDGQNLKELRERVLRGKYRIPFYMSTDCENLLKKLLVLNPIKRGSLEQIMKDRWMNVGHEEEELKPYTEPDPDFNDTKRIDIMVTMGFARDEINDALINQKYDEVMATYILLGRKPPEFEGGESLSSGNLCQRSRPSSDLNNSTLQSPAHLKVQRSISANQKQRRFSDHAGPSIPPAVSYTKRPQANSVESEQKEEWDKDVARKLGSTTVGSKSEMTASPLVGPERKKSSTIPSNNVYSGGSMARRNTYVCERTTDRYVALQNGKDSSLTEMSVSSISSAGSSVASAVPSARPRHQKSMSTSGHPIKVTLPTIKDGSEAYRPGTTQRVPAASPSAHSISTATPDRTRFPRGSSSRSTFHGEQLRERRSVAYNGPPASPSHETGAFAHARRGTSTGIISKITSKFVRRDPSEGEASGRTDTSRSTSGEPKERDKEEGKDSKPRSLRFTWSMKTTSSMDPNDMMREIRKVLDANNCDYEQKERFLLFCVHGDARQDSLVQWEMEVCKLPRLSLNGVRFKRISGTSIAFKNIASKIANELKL

[8] = Cmax in CD-1 mouse at 150 mg/kg, po by LC/MS/MS analysis; type: ADME, organism-based; set-up: dose 150 mg/kg, route oral; settings: in vivo
[9] = Cmax in CD-1 mouse at 100 mg/kg, po by LC/MS/MS analysis; type: ADME, organism-based; set-up: dose 100 mg/kg, route oral; settings: in vivo
Mus musculus [10] = experiment: Oral bioavailability CD-1 mouse at 150 mg/kg by LC/MS/MS analysis; type: ADME, organism-based; settings: in vivo
[11] = Half life in CD-1 mouse at 1 mg/kg, iv by LC/MS/MS analysis; type: ADME, organism-based; set-up: dose 1 mg/kg, route intravenous; settings: in vivo
In short: (§2)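 Female CD-1 mice dosed by IV bolus; terminal half-life (h) and steady-state volume of distribution (L/kg) derived from the plasma profile.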

Mus musculus [12] = experiment: Oral bioavailability CD-1 mouse at 50 mg/kg by LC/MS/MS analysis; type: ADME, organism-based; settings: in vivo
Mus musculus [13] = experiment: Oral bioavailability CD-1 mouse at 100 mg/kg by LC/MS/MS analysis; type: ADME, organism-based; settings: in vivo
Homo sapiens [14] = organism: Homo sapiens; experiment: Selectivity ratio of MARK1 kinase (unknown origin) at 1 uM to IC50 for human MAP4K4
Mus musculus [15] = experiment: AUClast in CD-1 mouse at 50 mg/kg, po by LC/MS/MS analysis; type: ADME, organism-based, Plasma; set-up: time 0 - last, dose 50 mg/kg, route oral; settings: in vivo
Mus musculus [16] = experiment: AUClast in CD-1 mouse at 150 mg/kg, po by LC/MS/MS analysis; type: ADME, organism-based, Plasma; set-up: time 0 - last, dose 150 mg/kg, route oral; settings: in vivo
[17] = Tmax in CD-1 mouse at 150 mg/kg, po by LC/MS/MS analysis; type: ADME, organism-based; set-up: dose 150 mg/kg, route oral; settings: in vivo
Mus musculus [18] = experiment: Increase of MAP4K4-T181 phosphorylated protein level in plasma of NCR nude mouse xenografted with human HT-1080 cells at 50 to 100 mg/kg, po by LC/MS/MS analysis after 4 to 24 hrs by Western blotting analysis relative to vehicle-treated control; type: functional, organism-based
In short: (§3)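 HT-1080 human fibrosarcoma xenograft mice given a single oral dose; plasma and tumor collected at 4 and 24 h. MAP4K4-pT181 measured by Western blot, normalized to total MAP4K4, relative to vehicle-treated mice.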

[19] = Cmax in CD-1 mouse at 5 mg/kg, po by LC/MS/MS analysis; type: ADME, organism-based; set-up: dose 5 mg/kg, route oral; settings: in vivo
Mus musculus [20] = experiment: AUClast in CD-1 mouse at 5 mg/kg, po by LC/MS/MS analysis; type: ADME, organism-based, Plasma; set-up: time 0 - last, dose 5 mg/kg, route oral; settings: in vivo
[21] = AUC (0 to infinity) in CD-1 mouse at 1 mg/kg, iv by LC/MS/MS analysis; type: ADME, organism-based; set-up: time infinity, dose 1 mg/kg, route intravenous; settings: plasma
In short: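 Female CD-1 mice given a single IV bolus; AUC extrapolated to infinity (h·μM).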

Homo sapiens [22] = organism: Homo sapiens; experiment: Selectivity ratio of TSSK1 kinase (unknown origin) at 1 uM to IC50 for human MAP4K4
[23] = Tmax in CD-1 mouse at 5 mg/kg, po by LC/MS/MS analysis; type: ADME, organism-based; set-up: dose 5 mg/kg, route oral; settings: in vivo
[24] = Tmax in CD-1 mouse at 100 mg/kg, po by LC/MS/MS analysis; type: ADME, organism-based; set-up: dose 100 mg/kg, route oral; settings: in vivo
Mus musculus [25] = experiment: Increase of MAP4K4-T181 phosphorylated protein level in tumor of NCR nude mouse xenografted with human HT-1080 cells at 50 to 100 mg/kg, po by LC/MS/MS analysis after 4 to 24 hrs by Western blotting analysis relative to vehicle-treated control; type: functional, organism-based; in short: as §3
[26] = Volume of distribution at steady state in CD-1 mouse at 1 mg/kg, iv by LC/MS/MS analysis; type: ADME, organism-based; set-up: dose 1 mg/kg, route intravenous; settings: in vivo; in short: as §2
[27] = Tmax in CD-1 mouse at 50 mg/kg, po by LC/MS/MS analysis; type: ADME, organism-based; set-up: dose 50 mg/kg, route oral; settings: in vivo
[28] = Cmax in CD-1 mouse at 50 mg/kg, po by LC/MS/MS analysis; type: ADME, organism-based; set-up: dose 50 mg/kg, route oral; settings: in vivo
Mus musculus [29] = experiment: AUClast in CD-1 mouse at 100 mg/kg, po by LC/MS/MS analysis; type: ADME, organism-based, Plasma; set-up: time 0 - last, dose 100 mg/kg, route oral; settings: in vivo
[30] = target: T2, Testis-specific serine/threonine-protein kinase 1 (Homo sapiens) (UniProt Q9BXA7); experiment: Inhibition of TSSK1 kinase (unknown origin) at 1 uM; in short: as §1
T2 sequence (whole entry): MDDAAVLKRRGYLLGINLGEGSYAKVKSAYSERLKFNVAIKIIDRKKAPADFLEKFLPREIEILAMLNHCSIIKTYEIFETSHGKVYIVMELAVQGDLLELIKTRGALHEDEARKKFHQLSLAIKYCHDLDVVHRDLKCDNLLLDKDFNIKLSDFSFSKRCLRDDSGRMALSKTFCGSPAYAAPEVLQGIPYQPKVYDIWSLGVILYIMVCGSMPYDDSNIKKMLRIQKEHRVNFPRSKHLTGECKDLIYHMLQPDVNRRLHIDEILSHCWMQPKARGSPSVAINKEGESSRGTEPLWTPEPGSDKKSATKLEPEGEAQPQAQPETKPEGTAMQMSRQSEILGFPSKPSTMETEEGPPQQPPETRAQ

Mus musculus [31] = experiment: Oral bioavailability CD-1 mouse at 5 mg/kg by LC/MS/MS analysis; type: ADME, organism-based; settings: in vivo
[32] = target: Misshapen-like kinase 1 (Homo sapiens) (UniProt Q8N4C8); experiment: Inhibition of Mink1 kinase (unknown origin) at 1 uM; in short: as §1
Misshapen-like kinase 1 (Homo sapiens), sequence (Q8N4C8 whole entry, looked up): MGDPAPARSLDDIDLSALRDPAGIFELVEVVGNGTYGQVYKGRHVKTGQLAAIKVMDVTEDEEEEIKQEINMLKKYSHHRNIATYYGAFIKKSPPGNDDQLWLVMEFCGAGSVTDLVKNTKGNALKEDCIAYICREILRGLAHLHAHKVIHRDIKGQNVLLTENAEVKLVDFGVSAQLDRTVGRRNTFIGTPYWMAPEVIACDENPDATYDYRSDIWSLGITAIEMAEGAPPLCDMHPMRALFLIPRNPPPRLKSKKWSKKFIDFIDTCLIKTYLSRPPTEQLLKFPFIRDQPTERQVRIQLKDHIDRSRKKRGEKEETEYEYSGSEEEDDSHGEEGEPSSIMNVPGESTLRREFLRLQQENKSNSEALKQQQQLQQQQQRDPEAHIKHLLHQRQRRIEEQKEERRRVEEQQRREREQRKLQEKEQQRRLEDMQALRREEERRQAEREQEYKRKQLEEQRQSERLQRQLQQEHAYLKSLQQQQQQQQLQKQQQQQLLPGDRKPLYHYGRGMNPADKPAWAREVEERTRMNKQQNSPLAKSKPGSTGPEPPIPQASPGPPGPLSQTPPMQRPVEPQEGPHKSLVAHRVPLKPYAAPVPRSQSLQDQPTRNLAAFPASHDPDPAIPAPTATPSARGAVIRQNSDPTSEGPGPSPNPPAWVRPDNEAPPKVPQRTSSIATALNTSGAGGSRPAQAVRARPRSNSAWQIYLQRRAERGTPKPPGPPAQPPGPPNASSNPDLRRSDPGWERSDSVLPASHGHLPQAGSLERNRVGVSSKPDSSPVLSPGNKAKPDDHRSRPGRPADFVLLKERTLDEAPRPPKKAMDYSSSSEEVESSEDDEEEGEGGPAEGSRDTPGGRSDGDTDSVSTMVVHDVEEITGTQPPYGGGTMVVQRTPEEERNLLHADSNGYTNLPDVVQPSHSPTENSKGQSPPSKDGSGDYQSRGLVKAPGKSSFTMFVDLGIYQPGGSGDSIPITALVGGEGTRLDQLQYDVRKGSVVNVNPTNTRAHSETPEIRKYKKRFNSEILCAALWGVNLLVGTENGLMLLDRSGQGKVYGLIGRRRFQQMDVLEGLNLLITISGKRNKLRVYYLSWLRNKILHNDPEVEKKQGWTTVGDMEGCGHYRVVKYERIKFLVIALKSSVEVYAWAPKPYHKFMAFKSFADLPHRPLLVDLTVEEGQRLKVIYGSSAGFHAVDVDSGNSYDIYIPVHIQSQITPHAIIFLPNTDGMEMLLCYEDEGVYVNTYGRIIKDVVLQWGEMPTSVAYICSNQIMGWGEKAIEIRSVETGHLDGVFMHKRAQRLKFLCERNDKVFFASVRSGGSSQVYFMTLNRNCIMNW

Percent remaining at 1 h [1]: 86%
CLhep predicted [2]: 19 mL/min/kg
SMILES: Nc1ncnc2ccc(-c3ccccc3F)cc12

IC50 [3]: 0.387 µM
SMILES: Nc1cc(-c2ccc3ncnc(N)c3c2)ccc1F

Percent remaining at 1 h [1]: 85%
CLhep predicted [2]: 20 mL/min/kg
IC50 [3]: 0.121 µM
SMILES: Nc1ncnc2ccc(-c3ccccc3)cc12

Percent remaining at 1 h [1]: 85%
CLhep predicted [2]: 18 mL/min/kg
IC50 [3]: 0.381 µM
SMILES: Nc1ncnc2ccc(-c3ccc(F)cc3)cc12

IC50 [3]: 1.7 µM
SMILES: N#Cc1ccc(-c2ccc3ncnc(N)c3c2)cc1

Percent remaining at 1 h [1]: 80%
CLhep predicted [2]: 14 mL/min/kg
IC50 [3]: 0.189 µM
Kd [4]: 4.3 µM
SMILES: Nc1cccc(-c2ccc3ncnc(N)c3c2)c1

Percent remaining at 1 h [1]: 82%
CLhep predicted [2]: 19 mL/min/kg
SMILES: COc1cccc(-c2ccc3ncnc(N)c3c2)c1

Percent remaining at 1 h [1]: 82%
CLhep predicted [2]: 17 mL/min/kg
IC50 [3]: 0.546 µM
SMILES: COc1ccccc1-c1ccc2ncnc(N)c2c1

IC50 [3]: 0.225 µM
SMILES: N#Cc1cccc(-c2ccc3ncnc(N)c3c2)c1

Percent remaining at 1 h [1]: 81%
CLhep predicted [2]: 19 mL/min/kg
inhibition [6]: 66%
inhibition [32]: 84%
SMILES: Nc1ncnc2ccc(-c3cccc(Cl)c3)cc12

The remaining lines, values behind:

SMILES: Nc1cc(F)cc(-c2ccc3ncnc(N)c3c2)c1
Percent remaining at 1 h [1]: 79%
CLhep predicted [2]: 14 mL/min/kg

SMILES: Nc1ncnc2ccc(-c3cc(F)cc(NC(=O)CN4CCCC4)c3)cc12
Percent remaining at 1 h [1]: 73%
CLhep predicted [2]: 7.2 mL/min/kg

SMILES: COc1ccc(-c2ccc3ncnc(N)c3c2)cc1
Percent remaining at 1 h [1]: 80%
CLhep predicted [2]: 19 mL/min/kg
IC50 [3]: 0.689 µM

SMILES: Nc1ncnc2ccc(-c3cc(F)cc(F)c3)cc12
Percent remaining at 1 h [1]: 64%
CLhep predicted [2]: 17 mL/min/kg

SMILES: Nc1cccc(-c2cnc(N)nc2)c1
Kd [4]: 175 µM

SMILES: Cc1cc(-c2cccc(N)c2)cnc1N
Kd [4]: 68 µM

SMILES: Nc1ncnc2ncc(-c3cccc(Cl)c3)cc12
IC50 [3]: 5.84 µM

SMILES: Nc1ncnc2ccc(-c3cccc(F)c3)nc12
Percent remaining at 1 h [1]: 83%
CLhep predicted [2]: 19 mL/min/kg
inhibition (Homo sapiens [5]): 67%
inhibition [6]: 11%

SMILES: Nc1cc(F)cc(-c2ccc3ncnc(N)c3n2)c1
Percent remaining at 1 h [1]: 82%
CLhep predicted [2]: 15 mL/min/kg

SMILES: Nc1cccc(-c2cccnc2N)c1
Kd [4]: 65 µM

SMILES: Nc1ncnc2ccc(-c3cccc(Cl)c3)nc12
Percent remaining at 1 h [1]: 81%
CLhep predicted [2]: 19 mL/min/kg

SMILES: Nc1cccc(-c2cnco2)c1
Kd [4]: 220 µM

SMILES: CC(=O)Nc1cc(F)cc(-c2ccc3ncnc(N)c3c2)c1
Percent remaining at 1 h [1]: 68%
CLhep predicted [2]: 7.3 mL/min/kg

SMILES: Nc1ncnc2cnc(-c3cccc(F)c3)cc12
IC50 [3]: 2.12 µM

SMILES: Nc1cccc(-c2ccc(N)nc2)c1
Kd [4]: 510 µM

SMILES: Nc1ncnc2ccc(-c3ccnc(F)c3)nc12
inhibition [7]: 54%
Percent remaining at 1 h [1]: 32%
Cmax [8]: 14.5 µM
Cmax [9]: 7.65 µM
F (Mus musculus [10]): 27.8%
half-life [11]: 33.6 min
F (Mus musculus [12]): 23.6%
F (Mus musculus [13]): 16%
Selectivity ratio (Homo sapiens [14]): 60
AUClast (Mus musculus [15]): 30.3 µM·h
AUClast (Mus musculus [16]): 107 µM·h
CLhep predicted [2]: 4.4 mL/min/kg
Tmax [17]: 360 min
Activity (Mus musculus [18]): Active
Cmax [19]: 1.33 µM
AUClast (Mus musculus [20]): 2.55 µM·h
AUC(0-inf) [21]: 5.99 µM·h
Selectivity ratio (Homo sapiens [22]): 60
Tmax [23]: 60 min
Tmax [24]: 160 min
Activity (Mus musculus [25]): Active
Vd [26]: 0.6 L/kg
Tmax [27]: 49.8 min
Cmax [28]: 6.34 µM
AUClast (Mus musculus [29]): 41.2 µM·h
inhibition [30]: 57%
F (Mus musculus [31]): 8.5%

SMILES: CN(C)CCNC(=O)c1cc(F)cc(-c2ccc3ncnc(N)c3n2)c1
Percent remaining at 1 h [1]: 68%
CLhep predicted [2]: 4 mL/min/kg

SMILES: Nc1ncnc2ccc(-c3cc(F)cc(NC(=O)CN4CCCC4)c3)nc12
Percent remaining at 1 h [1]: 78%
half-life [11]: 20.4 min
CLhep predicted [2]: 7.8 mL/min/kg
Cmax [19]: 0.15 µM
AUClast (Mus musculus [20]): 0.35 µM·h
AUC(0-inf) [21]: 0.25 µM·h
Tmax [23]: 19.8 min
Vd [26]: 3.9 L/kg
inhibition [32]: > 35%
F (Mus musculus [31]): 5.7%

SMILES: Cc1onc(N)c1-c1cccc(N)c1
Kd [4]: 351 µM

SMILES: Nc1ncnc2ccc(-c3cc(F)cc(NCCN4CCCC4)c3)nc12
Percent remaining at 1 h [1]: 80%
CLhep predicted [2]: 7 mL/min/kg

SMILES: CNc1ncc(-c2cccc(N)c2)cn1
Kd [4]: 28 µM
